Data reported in ChEMBL document CHEMBL4020840, “Synthesis and Biological Evaluation of Selenium-Containing 4-Anilinoquinazoline Derivatives as Novel Antimitotic Agents” (J Med Chem, 2018).

Assays:
[1] = tested on: A549; test: Growth inhibition of human A549 cells after 48 hrs by MTT assay; format: functional, cell-based; settings: A549, 48 h
[2] = tested on: BJ; test: Antiproliferative activity against human BJ cells after 48 hrs by MTT assay; format: cell-based
How it was run: (§1)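 MTT assay: log-phase cells plated at 5 × 10³/well for 24 h, then exposed to a range of test concentrations for 48 h. MTT (5 mg/mL) added for 4 h, formazan dissolved in DMSO, absorbance read at 570 nm. IC50 is the concentration giving 50% growth inhibition, from dose-response curves; at least three independent experiments, mean ± SE.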

[3] = tested on: HeLa; test: Antiproliferative activity against human HeLa cells after 48 hrs by MTT assay; format: functional, cell-based; how it was run: as §1
[4] = tested on: A549; test: Induction of apoptosis in human A549 cells assessed as late apoptotic cells at 4 nM after 48 hrs by Annexin V-FITC/propidium iodide staining based flow cytometry (reference value: 0.03%); format: functional
[5] = tested on: A549; test: Induction of apoptosis in human A549 cells assessed as necrotic cells at 2 nM after 48 hrs by Annexin V-FITC/propidium iodide staining based flow cytometry relative to control; format: functional
[6] = Resistance factor, ratio of IC50 for human A549/CDDP cells to IC50 for human A549 cells; format: functional
How it was run: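 MTT assay: log-phase cells were seeded at 5 × 10³/well for 24 h, then exposed to a concentration series for 48 h. MTT (5 mg/mL) was added for 4 h, formazan was dissolved in DMSO, and A570 was read. IC50 values came from dose–response curves of at least three independent experiments. Resistance factor = IC50 in the resistant line / IC50 in the parental sensitive line.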

[7] = tested on: LoVo; test: Growth inhibition of human LoVo cells after 48 hrs by MTT assay; format: functional, cell-based; how it was run: as §1
[8] = tested on: A549; test: Induction of apoptosis in human A549 cells assessed as live cells at 2 nM after 48 hrs by Annexin V-FITC/propidium iodide staining based flow cytometry (reference value: 98.49%); format: functional
[9] = tested on: A549; test: Induction of apoptosis in human A549 cells assessed as live cells at 2 nM after 24 hrs by Annexin V-FITC/propidium iodide staining based flow cytometry (reference value: 98.84%); format: functional
[10] = tested on: HCT-116; test: Growth inhibition of human HCT116 cells after 48 hrs by MTT assay; format: functional, cell-based; settings: HCT-116, 48 h; how it was run: as §1
[11] = tested on: A549; test: Induction of apoptosis in human A549 cells assessed as necrotic cells at 4 nM after 24 hrs by Annexin V-FITC/propidium iodide staining based flow cytometry (reference value: 0.10%); format: functional
[12] = tested on: MDA-MB-231; test: Growth inhibition of human MDA-MB-231 cells after 48 hrs by MTT assay; format: functional, cell-based; settings: MDA-MB-231, 48 h; how it was run: as §1
[13] = tested on: A549; test: Induction of apoptosis in human A549 cells assessed as early apoptotic cells at 4 nM after 24 hrs by Annexin V-FITC/propidium iodide staining based flow cytometry (reference value: 0.98%); format: functional
[14] = tested on: A549; test: Induction of apoptosis in human A549 cells assessed as late apoptotic cells at 2 nM after 48 hrs by Annexin V-FITC/propidium iodide staining based flow cytometry (reference value: 0.03%); format: functional
[15] = tested on: A549; test: Induction of apoptosis in human A549 cells assessed as necrotic cells at 2 nM after 24 hrs by Annexin V-FITC/propidium iodide staining based flow cytometry (reference value: 0.10%); format: functional
[16] = tested on: A549; test: Induction of apoptosis in human A549 cells assessed as late apoptotic cells at 2 nM after 24 hrs by Annexin V-FITC/propidium iodide staining based flow cytometry (reference value: 0.08%); format: functional
[17] = Selectivity index, ratio of IC50 for human LO2 cells to IC50 for human A549 cells; format: functional
How it was run: (§2)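 MTT assay in normal cells and A549: seeding at 5 × 10³ cells/well for 24 h, 48 h compound exposure, then 5 mg/mL MTT for 4 h, DMSO solubilisation and absorbance at 570 nm. IC50 values came from dose–response curves of at least three independent experiments. Selectivity ratio = IC50 in normal cells / IC50 in A549.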

[18] = Growth inhibition of human HepG2/DOX cells after 48 hrs by MTT assay; format: functional, cell-based; how it was run: as §1
[19] = Inhibition of porcine brain tubulin polymerization measured every 60 secs for 90 mins by DAPI staining based fluorescence assay; design: species or system Sus scrofa
How it was run: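 Purified tubulin was tested in a kit assay. Final buffer: 80 mM PIPES sesquisodium (pH 6.9), 2.0 mM MgCl₂, 0.5 mM EGTA, 1 mM GTP, 10.2% glycerol. Compound (0.1–10 μM) was prewarmed at 37 °C for 1 min before tubulin was added. DAPI reporter fluorescence (ex 340 / em 410 nm) was read every 60 s for 90 min. Area under the curve gave percent inhibition versus control and the IC50.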

[20] = tested on: MCF7; test: Antiproliferative activity against human MCF7 cells after 48 hrs by MTT assay; format: functional, cell-based; settings: MCF7, 48 h; how it was run: as §1
[21] = Selectivity index, ratio of IC50 for human BJ cells to IC50 for human A549 cells; format: functional; how it was run: as §2
[22] = tested on: A549; test: Cell cycle arrest in human A549 cells assessed as accumulation at G2/M phase at 4 nM up to 24 hrs by propidium iodide staining based flow cytometry (reference value: 10.13%); format: functional
How it was run: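 A549 seeded in six-well plates at 3 × 10⁵ cells/well and treated for 12 or 24 h; vehicle 0.01% DMSO. Cells fixed overnight in ice-cold 70% ethanol, treated with RNase A at 37 °C for 30 min, then stained with PI at 4 °C for 30 min. About 10 000 events acquired by flow cytometry at 488 nm; three experiments.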

[23] = tested on: A549; test: Induction of apoptosis in human A549 cells assessed as live cells at 4 nM after 48 hrs by Annexin V-FITC/propidium iodide staining based flow cytometry (reference value: 98.49%); format: functional
[24] = tested on: MGC-803; test: Antiproliferative activity against human MGC803 cells after 48 hrs by MTT assay; format: functional, cell-based; settings: MGC-803, 48 h; how it was run: as §1
[25] = tested on: A549; test: Induction of apoptosis in human A549 cells assessed as early apoptotic cells at 4 nM after 48 hrs by Annexin V-FITC/propidium iodide staining based flow cytometry (reference value: 1.48%); format: functional
[26] = tested on: A549; test: Induction of apoptosis in human A549 cells assessed as live cells at 4 nM after 24 hrs by Annexin V-FITC/propidium iodide staining based flow cytometry (reference value: 98.84%); format: functional
[27] = tested on: A549/CDDP; test: Growth inhibition of human A549/CDDP cells after 48 hrs by MTT assay; format: functional, cell-based; how it was run: as §1
[28] = tested on: A549; test: Induction of apoptosis in human A549 cells assessed as late apoptotic cells at 4 nM after 24 hrs by Annexin V-FITC/propidium iodide staining based flow cytometry (reference value: 0.08%); format: functional
[29] = tested on: A549; test: Induction of apoptosis in human A549 cells assessed as early apoptotic cells at 2 nM after 48 hrs by Annexin V-FITC/propidium iodide staining based flow cytometry (reference value: 1.48%); format: functional
[30] = tested on: L02; test: Antiproliferative activity against human LO2 cells after 48 hrs by MTT assay; format: cell-based; settings: L02, 48 h; how it was run: as §1
[31] = Antiproliferative activity against HLF after 48 hrs by MTT assay; format: cell-based; settings: Homo sapiens; how it was run: as §1
[32] = Selectivity index, ratio of IC50 for HLF to IC50 for human A549 cells; how it was run: as §2
[33] = tested on: A549; test: Induction of apoptosis in human A549 cells assessed as necrotic cells at 4 nM after 48 hrs by Annexin V-FITC/propidium iodide staining based flow cytometry relative to control; format: functional
[34] = tested on: RKO; test: Growth inhibition of human RKO cells after 48 hrs by MTT assay; format: functional, cell-based; how it was run: as §1
[35] = tested on: HepG2; test: Growth inhibition of human HepG2 cells after 48 hrs by MTT assay; format: functional, cell-based; settings: HepG2, 48 h; how it was run: as §1
[36] = tested on: A549; test: Induction of apoptosis in human A549 cells assessed as early apoptotic cells at 2 nM after 24 hrs by Annexin V-FITC/propidium iodide staining based flow cytometry (reference value: 0.98%); format: functional

For `Cc1nc(N(C)c2ccc([Se]C#N)cc2)c2ccccc2n1`, the IC50 [1] was 11 nM, the IC50 [2] was 33 nM and the IC50 [3] was 9 nM. For the same compound, the Activity [4] was 29.41%, the Activity [5] was 1.94% and the “Ratio IC50” value [6] was 3.56. The IC50 [7] was 32 nM, the Activity [8] was 74.73% and the Activity [9] was 82.96%. It also gave an IC50 [10] of 15 nM, an Activity [11] of 1.77% and an IC50 [12] of 20 nM. The Activity [13] was 27.46%, the Activity [14] was 5.78% and the Activity [15] was 1.11%. The Activity [16] was 2.38%, the “Ratio IC50” value [17] was 4.1 and the IC50 [18] was 29 nM. For the same compound, the IC50 [19] was 3120 nM, the IC50 [20] was 19 nM and the “Ratio IC50” value [21] was 3.7. For the same compound, the Activity [22] was 69.69%, the Activity [23] was 40.54% and the IC50 [24] was 12 nM. It also gave an Activity [25] of 21.45%, an Activity [26] of 64.96% and an IC50 [27] of 32 nM. The Activity [28] was 5.58%, the Activity [29] was 17.56% and the IC50 [30] was 37 nM. For the same compound, the IC50 [31] was 41 nM, the “Ratio IC50” value [32] was 4.6 and the Activity [33] was 7.59%. The IC50 [34] was 9 nM, the IC50 [35] was 9 nM and the Activity [36] was 13.55%.
